Measured values from different studies.
Protocols differ between the studies behind these lines. pEC50, pKd, pKi: −log10 of the molar value.
LATS1: Serine/threonine-protein kinase LATS1 (LATS1, Homo sapiens, UniProt O95835)
Microphthalmia-associated transcription factor: Microphthalmia-associated transcription factor (Homo sapiens, UniProt O75030)
ADRA2A: Alpha-2A adrenergic receptor (ADRA2A, Homo sapiens, UniProt P08913)

Cc1cc(-c2ccnc3[nH]cc(F)c23)cc(F)c1[C@@]1(O)[C@H](C)CN(C(=O)CN)C[C@@H]1C — pKd (LATS1; binding, TR-FRET): 9.05
O=C(O)c1cc2ccc(C#CC3(O)CCCCC3)cc2n1-c1ccccc1 — pKd (Microphthalmia-associated transcription factor; binding, ITC): 4.87
Cc1cc(Oc2ncccc2CN2CCN(c3ccccc3Br)CC2)ccc1-c1c(C)c(=O)[nH]c(=O)n1C — pKi (ADRA2A; ligand displacement, radioligand): 6.87
Cc1cc(-c2ccnc3[nH]cc(F)c23)cc(F)c1[C@@]1(O)[C@H](C)CN(C2CCS(=O)(=O)CC2)C[C@@H]1C — pKd (LATS1; binding, TR-FRET): 8.60
Cc1cc(Oc2ncccc2CN2CCN(c3ccc(F)cc3F)CC2)ccc1-c1c(C)c(=O)[nH]c(=O)n1C — pKi (ADRA2A; ligand displacement, radioligand): 6.49
CC(C)(C)NC(=O)C1CCN(Cc2cccc(NC(=O)c3ccc(F)cc3)c2)CC1 — pEC50 (Atypical chemokine receptor 3 (ACKR3, Homo sapiens, UniProt P25106); β-arrestin recruitment, agonist, luciferase): 8.00
Cc1cc(C#CC2(O)CCCCC2)cc2c1cc(C(=O)O)n2-c1ccccc1 — pKd (Microphthalmia-associated transcription factor; binding, ITC): 5.46
CC(C)C[C@H](NC(=O)[C@H](CC(C)C)NC(=O)[C@H](Cc1c[nH]c2ccccc12)NC(=O)[C@H](CCC(N)=O)NC(=O)[C@@H](NC(=O)[C@H](Cc1ccccc1)NC(=O)[C@H](CC(=O)O)NC(=O)[C@H](CCC(N)=O)NC(=O)[C@H](C)NC(=O)[C@H](C)NC(=O)[C@H](CCCNC(=N)N)NC(=O)[C@H](CCC(=O)O)NC(=O)[C@H](CC(=O)O)NC(=O)[C@H](CC(C)C)NC(=O)[C@H](Cc1ccc(O)cc1)NC(=O)[C@H](CCCCN)NC(=O)[C@H](CO)NC(=O)[C@H](Cc1ccc(O)cc1)NC(=O)[C@H](CC(=O)O)NC(=O)[C@H](CO)NC(=O)[C@@H](NC(=O)[C@H](Cc1ccccc1)NC(=O)[C@@H](NC(=O)CNC(=O)[C@H](CCC(N)=O)NC(=O)C(C)(C)NC(=O)[C@@H](N)Cc1c[nH]cn1)[C@@H](C)O)[C@@H](C)O)C(C)C)C(=O)N[C@@H](CC(=O)O)C(=O)NCC(=O)NCC(=O)N1CCC[C@H]1C(=O)N[C@@H](CO)C(=O)N[C@@H](CC(C)C)C(=O)N[C@@H](CCCNC(=N)N)C(=O)N[C@@H](Cc1c[nH]cn1)C(=O)N[C@@H](Cc1ccc(O)cc1)C(=O)N[C@@H](CC(C)C)C(=O)N[C@@H](CC(N)=O)C(=O)N[C@@H](CC(C)C)C(=O)N[C@H](C(=O)N[C@H](C(=O)N[C@@H](CCCNC(=N)N)C(=O)N[C@@H](CCC(N)=O)C(=O)N[C@@H](CCCNC(=N)N)C(=O)N[C@@H](Cc1ccc(O)cc1)C(N)=O)[C@@H](C)O)C(C)C — pEC50 (Gastric inhibitory polypeptide receptor (GIPR, Homo sapiens, UniProt P48546); reporter gene, agonist, luciferase): 9.55
